This note sets out measurements from article PMC3401285 (Bioorganic & medicinal chemistry letters, 2012).

Molecules are shown by their SMILES.

What all share (assay type): cell-based
One experiment has as its target T1, human M4 receptor (Homo sapiens, UniProt P08173).
T1 sequence (P08173 1-479): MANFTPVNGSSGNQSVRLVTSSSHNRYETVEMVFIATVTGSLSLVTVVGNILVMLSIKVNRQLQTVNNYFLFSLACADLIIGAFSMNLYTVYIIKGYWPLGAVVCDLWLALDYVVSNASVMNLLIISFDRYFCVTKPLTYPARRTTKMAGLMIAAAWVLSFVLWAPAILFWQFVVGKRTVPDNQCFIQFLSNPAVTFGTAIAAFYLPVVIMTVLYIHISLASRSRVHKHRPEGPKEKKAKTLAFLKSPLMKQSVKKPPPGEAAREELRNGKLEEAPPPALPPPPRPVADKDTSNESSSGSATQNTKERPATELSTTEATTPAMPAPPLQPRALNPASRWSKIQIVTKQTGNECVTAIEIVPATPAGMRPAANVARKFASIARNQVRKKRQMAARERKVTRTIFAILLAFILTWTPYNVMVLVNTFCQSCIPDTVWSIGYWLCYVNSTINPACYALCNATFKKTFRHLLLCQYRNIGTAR
In words: Calcium mobilization assay, potency determination. The following applies: for %AChmax ± SEM: efficacy as % of maximal ACh response, hM4; for hM4 PAM activity (in words): hM4, text statement. A general note: Calcium assays in cells follow changes in intracellular calcium, usually with a dye or a luminescent sensor.

A further experiment addresses T2, M5 (Homo sapiens, UniProt P08912).
T2 sequence (P08912 1-532): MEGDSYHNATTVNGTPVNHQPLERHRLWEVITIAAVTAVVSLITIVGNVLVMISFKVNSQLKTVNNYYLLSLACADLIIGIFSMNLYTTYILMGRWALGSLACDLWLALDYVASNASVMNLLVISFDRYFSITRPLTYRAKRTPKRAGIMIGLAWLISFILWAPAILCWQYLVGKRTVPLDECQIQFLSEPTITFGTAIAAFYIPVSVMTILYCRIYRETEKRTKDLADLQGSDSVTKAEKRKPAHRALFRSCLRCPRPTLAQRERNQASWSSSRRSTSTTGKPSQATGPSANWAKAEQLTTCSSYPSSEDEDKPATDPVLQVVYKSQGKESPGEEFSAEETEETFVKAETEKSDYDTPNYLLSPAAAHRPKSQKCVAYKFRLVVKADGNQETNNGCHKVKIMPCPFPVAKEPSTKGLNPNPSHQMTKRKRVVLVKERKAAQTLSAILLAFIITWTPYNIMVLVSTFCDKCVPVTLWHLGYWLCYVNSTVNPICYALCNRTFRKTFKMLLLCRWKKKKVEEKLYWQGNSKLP
In words: Muscarinic selectivity panel, calcium mobilization. The following applies: concentration up to 30 µM. In a few lines:
(§1)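 CHO cells stably expressing the human receptor (M1 transfected into CHO K1; M3 and M5 lines donated), grown in Ham's F-12, 10% heat-inactivated FBS, 20 mM HEPES, 500 µg/mL G418. Cells plated at 15,000/well overnight (37 °C, 5% CO2), then loaded 45 min at 37 °C with Fluo-4 AM in HBSS, 20 mM HEPES, 2.5 mM probenecid. Compound preincubated 144 s (0.3% DMSO final) before ACh; calcium read kinetically at 37 °C.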

The target of the next experiment is M3 (Homo sapiens, UniProt P20309). Nature of the experiment: Muscarinic selectivity panel, calcium mobilization. The following applies: concentration up to 30 µM. In a few lines: as §1
M3, sequence (P20309 whole entry): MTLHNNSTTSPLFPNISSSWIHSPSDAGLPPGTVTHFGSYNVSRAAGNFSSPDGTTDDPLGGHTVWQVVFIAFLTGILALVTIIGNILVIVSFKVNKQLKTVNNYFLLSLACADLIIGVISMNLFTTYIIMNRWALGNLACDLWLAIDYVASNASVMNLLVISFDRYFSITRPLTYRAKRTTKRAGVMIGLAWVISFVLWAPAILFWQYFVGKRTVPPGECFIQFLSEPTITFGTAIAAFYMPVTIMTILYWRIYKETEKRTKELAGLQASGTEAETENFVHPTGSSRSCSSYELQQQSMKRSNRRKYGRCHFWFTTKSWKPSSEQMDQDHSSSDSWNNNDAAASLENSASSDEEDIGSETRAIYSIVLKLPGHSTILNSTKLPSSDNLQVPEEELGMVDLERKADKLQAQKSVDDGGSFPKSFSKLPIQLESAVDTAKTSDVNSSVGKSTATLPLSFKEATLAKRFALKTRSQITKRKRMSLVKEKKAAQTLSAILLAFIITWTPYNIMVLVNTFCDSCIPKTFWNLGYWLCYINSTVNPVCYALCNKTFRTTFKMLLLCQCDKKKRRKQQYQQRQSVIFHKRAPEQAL
A further experiment addresses T3, M1 (Homo sapiens, UniProt P11229).
T3 sequence (P11229 1-460): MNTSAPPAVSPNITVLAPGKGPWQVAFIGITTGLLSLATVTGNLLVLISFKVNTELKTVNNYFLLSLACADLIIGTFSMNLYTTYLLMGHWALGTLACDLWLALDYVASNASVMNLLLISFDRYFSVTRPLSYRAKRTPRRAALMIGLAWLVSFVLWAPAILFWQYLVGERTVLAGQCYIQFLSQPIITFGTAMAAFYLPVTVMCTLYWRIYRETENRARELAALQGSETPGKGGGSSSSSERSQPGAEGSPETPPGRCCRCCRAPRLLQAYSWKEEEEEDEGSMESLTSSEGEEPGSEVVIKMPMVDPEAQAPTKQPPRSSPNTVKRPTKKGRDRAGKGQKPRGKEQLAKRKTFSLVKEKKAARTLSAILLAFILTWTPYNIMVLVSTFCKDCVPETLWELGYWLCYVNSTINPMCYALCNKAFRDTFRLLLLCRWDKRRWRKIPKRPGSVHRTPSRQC
Nature of the experiment: Muscarinic selectivity panel, calcium mobilization. The following applies: concentration up to 30 µM. In a few lines:
as §1

Another experiment addresses T4, M2 (Homo sapiens, UniProt P08172).
T4 sequence (P08172 1-466): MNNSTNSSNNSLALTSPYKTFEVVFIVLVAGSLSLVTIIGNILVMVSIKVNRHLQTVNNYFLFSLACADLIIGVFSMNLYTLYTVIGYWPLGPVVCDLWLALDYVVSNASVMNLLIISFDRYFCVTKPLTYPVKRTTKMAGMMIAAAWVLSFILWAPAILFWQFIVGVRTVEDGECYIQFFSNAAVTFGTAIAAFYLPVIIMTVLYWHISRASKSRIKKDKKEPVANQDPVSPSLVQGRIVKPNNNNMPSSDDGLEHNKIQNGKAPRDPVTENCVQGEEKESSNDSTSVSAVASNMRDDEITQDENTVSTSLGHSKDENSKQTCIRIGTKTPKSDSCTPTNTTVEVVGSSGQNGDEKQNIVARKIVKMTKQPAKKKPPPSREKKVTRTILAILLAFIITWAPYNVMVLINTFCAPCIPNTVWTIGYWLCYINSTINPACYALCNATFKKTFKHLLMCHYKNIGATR
In words: Muscarinic selectivity panel, calcium mobilization. The following applies: concentration up to 30 µM. In short, it runs like this:
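CHO cells stably expressing human M2 and cotransfected with chimeric Gqi5, grown in Ham's F-12, 10% heat-inactivated FBS, 20 mM HEPES, 500 µg/mL G418 plus 500 µg/mL hygromycin B. Plated at 15,000 cells/well overnight (37 °C, 5% CO2), then Fluo-4 AM loaded 45 min at 37 °C in HBSS, 20 mM HEPES, 2.5 mM probenecid. Compound preincubated 144 s (0.3% DMSO final) before ACh; fluorescence read at 37 °C.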

In the case of `COc1ccc(C)c2sc(NC(=O)C(C)C)nc12` [Compound 7], the “%AChmax ± SEM” value at human M4 receptor is “Weak”.
As to `COc1ccc(C)c2sc(NC(=O)C3CCCCO3)nc12` (centres unmarked) [Compound 16], the “hM4 PAM activity (in words)” value at human M4 receptor is “deleterious to activity”.
The same measure, in the same setting: the result for `COc1ccc(C)c2sc(NC(=O)C3CCCOC3)nc12` (centres unmarked) [Compound 17] reads “deleterious to activity”.
Turning to `COc1ccc(C)c2sc(NC(=O)c3ccncc3)nc12` [Compound 21, N-(4-methoxy-7-methylbenzo[d]thiazol-2-yl)isonicotinamide], at M5, the “activity at M5” value is “inactive”. On M3, the “activity at M3” value is “inactive”. Besides, the “activity at M1” value at M1 was “inactive”. Further, the “activity at M2” value on M2 is “inactive”.
For `COc1ccc(C)c2sc(C(=O)Nc3ccncc3)nc12` [Compound 44], on human M4 receptor, the “%AChmax ± SEM” value is “Weak”.
The same measure, in the same setting: as for `COc1ccc(C)c2sc(C(=O)NC3CCCC3)nc12` [Compound 48], the entry is “Weak”; as for `COc1ccc(C)c2sc(C(=O)NC3COC3)nc12` [Compound 49], “Weak”.
In the case of `O=C(Nc1nc2ccccc2s1)C1CCCCO1` (centres unmarked) [Compound 50], the “hM4 PAM activity (in words)” value on human M4 receptor is “not tolerated”.
